Source: ChEMBL document CHEMBL4680154, “The optimization of xanthine derivatives leading to HBK001 hydrochloride as a potent dual ligand targeting DPP-IV and GPR119” (Eur J Med Chem, 2020)
≈ marks a conversion by molar mass, not a printed value.

Tests used:
Mus musculus = experiment: Antidiabetic activity in ICR mouse assessed as reduction in blood glucose AUC at 10 mg/kg, po administered as single dose followed by glucose challenge measured upto 120 mins by OGTT relative to control; assay type: functional; design: scale not given: the % may be the effect or the level left; settings: time min <=120
How it was run: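 ICR mice were fasted overnight and dosed by oral gavage, with distilled water as vehicle, before an oral glucose load of 2 g/kg. Tail-tip blood was sampled at 0, 30, 60 and 120 min and glucose measured by the glucose oxidase method. AUC was compared with the vehicle group. n = 10 per group, mean ± SEM.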

DPP8/9 = DPP8/9 (Homo sapiens, UniProt Q6V1X1+Q86TI2); experiment: Inhibition of recombinant human DPP8/9 expressed in Rosetta cells at 10 uM using Gly-Pro-p-nitroanilide as substrate incubated for 1 hr relative to control; settings: probe Gly-Pro-p-nitroanilide
[1] = target: T1, Glucose-dependent insulinotropic receptor (Homo sapiens, UniProt Q8TDV5); experiment: Agonist activity at CREB-LBD and Gal4-DBD fused recombinant human GPR119 expressed in HEK293 cells by firefly luciferase assay; assay type: functional, cell-based
T1 sequence (Q8TDV5 whole entry): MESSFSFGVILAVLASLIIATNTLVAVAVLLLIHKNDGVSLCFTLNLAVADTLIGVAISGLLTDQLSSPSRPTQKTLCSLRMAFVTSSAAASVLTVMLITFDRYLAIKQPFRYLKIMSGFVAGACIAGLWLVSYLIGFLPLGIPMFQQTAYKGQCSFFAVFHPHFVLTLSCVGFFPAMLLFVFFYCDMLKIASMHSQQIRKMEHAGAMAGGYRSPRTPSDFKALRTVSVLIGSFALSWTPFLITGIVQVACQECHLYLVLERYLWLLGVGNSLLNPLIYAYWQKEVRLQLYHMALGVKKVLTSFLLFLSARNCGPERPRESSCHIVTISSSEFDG
How it was run: (§1)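 HEK293 cells transiently transfected with human GPR119, a Gal4-DBD/CREB-LBD fusion and a Gal4 UAS-driven luciferase reporter, then treated with compound (DMSO vehicle). Firefly luciferase luminescence read. Activation fold = compound/vehicle, expressed as percent of the AR231453 activation fold. EC50 obtained by curve fitting.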

[2] = Metabolic stability in ICR/CD-1 mouse hepatocytes assessed as parent compound remaining incubated for 30 mins by LC-MS/MS analysis; assay type: ADME, cell-based, Hepatocyte; settings: read-out: Stabilty
How it was run: (§2)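 Hepatocytes from male ICR/CD-1 mice, male Sprague-Dawley rats, or mixed human donors. Parent compound measured after 30 min incubation and normalised to the time-zero concentration.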

[3] = Metabolic stability in Sprague-Dawley rat hepatocytes assessed as parent compound remaining incubated for 30 mins by LC-MS/MS analysis; assay type: ADME, cell-based, Hepatocyte; settings: read-out: Stabilty; how it was run: as §2
[4] = Metabolic stability in human hepatocytes assessed as parent compound remaining incubated for 30 mins by LC-MS/MS analysis; assay type: ADME, cell-based, Hepatocyte; settings: read-out: Stabilty; how it was run: as §2
Vero = experiment: Cytotoxicity against African green monkey Vero cells incubated for 48 hrs by MTT assay; settings: Chlorocebus sabaeus
[5] = Elimination half life in ICR mouse plasma at 20 mg/kg, po measured up to 24 hrs; assay type: ADME, organism-based; settings: read-out: beta t1/2 (converted)
How it was run: (§3)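 Male ICR mice (26–27 g), three per route. Oral dose given as a 2 mg/mL suspension in 0.5% carboxymethyl cellulose; intravenous dose as 0.4 mg/mL in 30% SBECD with 1 mol/L HCl. Blood taken at 5, 15, 30 min and 1, 2, 4, 7, 24 h; plasma stored at -80 °C. Non-compartmental analysis; F = (AUCpo×dose iv)/(AUCiv×dose po).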

[6] = Elimination half life in ICR mouse plasma at 2 mg/kg, iv measured up to 24 hrs; assay type: ADME, organism-based; settings: read-out: beta t1/2 (converted); how it was run: as §3
[7] = Elimination half-life in Sprague-Dawley rat plasma at 30 mg/kg, po measured up to 24 hrs; assay type: ADME, organism-based; settings: read-out: beta t1/2 (converted)
How it was run: (§4)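 Male SD rats (180–200 g), three per route, dosed as free base content. Oral formulation in 0.5% carboxymethyl cellulose; intravenous formulation in normal saline. Sampling at 5, 15, 30 min and 1, 1.5, 2, 4, 6, 8, 12, 24 h; plasma kept at -80 °C. Non-compartmental parameters; F = (AUCpo×dose iv)/(AUCiv×dose po).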

[8] = Tmax in ICR mouse plasma at 20 mg/kg, po measured up to 24 hrs; assay type: ADME, organism-based; how it was run: as §3
[9] = Tmax in Sprague-Dawley rat plasma at 30 mg/kg, po measured up to 24 hrs; assay type: ADME, organism-based; how it was run: as §4
[10] = Cmax in ICR mouse plasma at 20 mg/kg, po measured up to 24 hrs; assay type: ADME, organism-based; design: route oral, dose 20 mg/kg, time <=24; how it was run: as §3
[11] = Cmax in ICR mouse plasma at 2 mg/kg, iv measured up to 24 hrs; assay type: ADME, organism-based; design: route intravenous, dose 2 mg/kg, time <=24; how it was run: as §3
[12] = Cmax in Sprague-Dawley rat plasma at 30 mg/kg, po measured up to 24 hrs; assay type: ADME, organism-based; design: route oral, dose 30 mg/kg, time <=24; how it was run: as §4
[13] = AUC(0 to t) in ICR mouse plasma at 20 mg/kg, po measured up to 24 hrs; assay type: ADME, organism-based; design: route oral, dose 20 mg/kg, time <=24; how it was run: as §3
[14] = AUC(0 to t) in ICR mouse plasma at 2 mg/kg, iv measured up to 24 hrs; assay type: ADME, organism-based; design: route intravenous, dose 2 mg/kg, time <=24; how it was run: as §3
[15] = AUC(0 to t) in Sprague-Dawley rat plasma at 30 mg/kg, po measured up to 24 hrs; assay type: ADME, organism-based; design: route oral, dose 30 mg/kg, time <=24; how it was run: as §4
[16] = AUC(0 to infinity) in ICR mouse plasma at 20 mg/kg, po measured up to 24 hrs; assay type: ADME, organism-based; design: route oral, dose 20 mg/kg, time <=24; how it was run: as §3
[17] = AUC(0 to infinity) in ICR mouse plasma at 2 mg/kg, iv measured up to 24 hrs; assay type: ADME, organism-based; design: route intravenous, dose 2 mg/kg, time <=24; how it was run: as §3
[18] = AUC(0 to infinity) in Sprague-Dawley rat plasma at 30 mg/kg, po measured up to 24 hrs; assay type: ADME, organism-based; design: route oral, dose 30 mg/kg, time <=24; how it was run: as §4
[19] = Mean residence time (0 to infinity) in ICR mouse at 20 mg/kg, po measured up to 24 hrs; assay type: ADME, organism-based; settings: in vivo; how it was run: as §3
[20] = Mean residence time (0 to infinity) in ICR mouse at 2 mg/kg, iv measured up to 24 hrs; assay type: ADME, organism-based; settings: in vivo; how it was run: as §3
[21] = Mean residence time (0 to infinity) in Sprague-Dawley rat at 30 mg/kg, po measured up to 24 hrs; assay type: ADME, organism-based; settings: in vivo; how it was run: as §4
[22] = Oral bioavailability in ICR mouse at 20 mg/kg; assay type: ADME, organism-based; settings: in vivo; how it was run: as §3
[23] = Oral bioavailability in Sprague-Dawley rat at 30 mg/kg; assay type: ADME, organism-based; settings: in vivo; how it was run: as §4
[24] = target: T2, Glucose-dependent insulinotropic receptor (Homo sapiens) (UniProt Q8TDV5); experiment: Agonist activity at CREB-LBD and Gal4-DBD fused recombinant human GPR119 expressed in HEK293 cells at 1 uM by firefly luciferase assay relative to AR231453; assay type: functional, cell-based; settings: filed as agonist; how it was run: as §1
T2 sequence (whole entry): T1 sequence (Q8TDV5 whole entry)

## COc1c(Nc2ccc(S(C)(=O)=O)nc2C)ncnc1OC1CCN(C(=O)OC(C)C)CC1 [ADP-597]
Mus musculus
  Activity: 19.9%

## CC#CCn1c(N2CCC[C@@H](N)C2)nc2c1c(=O)n(CCCN1CCN(c3nc(-c4ccccc4)no3)CC1)c(=O)n2C
DPP8/9
  inhibition at 1 h, 10 µM: 0%
[1]
  EC50: 1.4 µM
[2]
  remaining at 0.5 h: 32%
[3]
  remaining at 0.5 h: 23.8%
[4]
  remaining at 0.5 h: 101%
Vero
  IC50: 46.6 µg/mL (≈ 79.4 µM)
[5]
  half-life: 1.06 h
[6]
  half-life: 1.64 h
[7]
  half-life: 1.11 h
[8]
  Tmax: 0.42 h
[9]
  Tmax: 1.17 h
[10]
  Cmax: 213 ng/mL
[11]
  Cmax: 850 ng/mL
[12]
  Cmax: 192 ng/mL
[13]
  AUC(0-t) at 24 h: 308 ng·h/mL
[14]
  AUC(0-t) at 24 h: 257 ng·h/mL
[15]
  AUC(0-t) at 24 h: 468 ng·h/mL
[16]
  AUC(0-inf): 318 ng·h/mL
[17]
  AUC(0-inf): 261 ng·h/mL
[18]
  AUC(0-inf): 502 ng·h/mL
[19]
  MRT inf: 1.22 h
[20]
  MRT inf: 0.76 h
[21]
  MRT inf: 2.11 h
[22]
  bioavailability: 12.2%
[23]
  bioavailability: 31.8%

## CC#CCn1c(N2CCC[C@@H](N)C2)nc2c1c(=O)n(CCCN1CCN(c3ncc(C(F)(F)F)cn3)CC1)c(=O)n2C
[24]
  Activity: 90%
[1]
  EC50: 4.02 µM

## CC#CCn1c(N2CCC[C@@H](N)C2)nc2c1c(=O)n(CCCN1CCN(c3nc(-c4ccccc4)cs3)CC1)c(=O)n2C
DPP8/9
  inhibition at 1 h, 10 µM: 0%
[24]
  Activity: 56%
[1]
  EC50: 0.65 µM
[2]
  remaining at 0.5 h: 68.3%
[3]
  remaining at 0.5 h: 39.6%
[4]
  remaining at 0.5 h: 91.5%
Vero
  IC50: 4.3 µg/mL (≈ 7.15 µM)

## CC#CCn1c(N2CCC[C@@H](N)C2)nc2c1c(=O)n(CCCN1CCC(c3nnnn3-c3ccccc3)CC1)c(=O)n2C
DPP8/9
  inhibition at 1 h, 10 µM: 4.6%
[24]
  Activity: 53%

## CC#CCn1c(N2CCC[C@@H](N)C2)nc2c1c(=O)n(CCCN1CCN(c3cc(C)nn3-c3ccccc3)CC1)c(=O)n2C
DPP8/9
  inhibition at 1 h, 10 µM: 15.4%
[24]
  Activity: 42%

## CC#CCn1c(N2CCC[C@@H](N)C2)nc2c1c(=O)n(CCCN1CCN(c3noc(-c4ccccc4)n3)CC1)c(=O)n2C
[24]
  Activity: 89%
[1]
  EC50: 1.45 µM
[2]
  remaining at 0.5 h: 24.2%
[3]
  remaining at 0.5 h: 25%
[4]
  remaining at 0.5 h: 82%
Vero
  IC50: 8.7 µg/mL (≈ 14.8 µM)

## CC#CCn1c(N2CCC[C@@H](N)C2)nc2c1c(=O)n(CCCN1CCN(c3ncc(OC)cn3)CC1)c(=O)n2C
[24]
  Activity: 79%
[1]
  EC50: 2.26 µM

## N[C@@H](CC(=O)N1CCn2c(nnc2C(F)(F)F)C1)Cc1cc(F)c(F)cc1F [SITAGLIPTIN]
Mus musculus
  Activity: 27.3%

## CC#CCn1c(N2CCC[C@@H](N)C2)nc2c1c(=O)n(CCCN1CCN(c3ncc(C)cn3)CC1)c(=O)n2C
[24]
  Activity: 60%
[1]
  EC50: 2.56 µM

## CC#CCn1c(N2CCC[C@@H](N)C2)nc2c1c(=O)n(CCCN1CCN(c3ncc(F)cn3)CC1)c(=O)n2C
[24]
  Activity: 78%
[1]
  EC50: 1.41 µM
